Assay results published in ChEMBL document CHEMBL3351838, “Ligand-based pharmacophore modeling and virtual screening for the discovery of novel 17β-hydroxysteroid dehydrogenase 2 inhibitors” (J Med Chem, 2014).

Columns and labels:
[1] = target: T1, 17-beta-hydroxysteroid dehydrogenase type 2 (Homo sapiens) (UniProt P37059); experiment: Inhibition of 17beta-HSD2 (unknown origin) expressed in HEK293 cells lysate assessed as residual enzyme activity at 20 uM; format: cell-free
T1 sequence (whole entry): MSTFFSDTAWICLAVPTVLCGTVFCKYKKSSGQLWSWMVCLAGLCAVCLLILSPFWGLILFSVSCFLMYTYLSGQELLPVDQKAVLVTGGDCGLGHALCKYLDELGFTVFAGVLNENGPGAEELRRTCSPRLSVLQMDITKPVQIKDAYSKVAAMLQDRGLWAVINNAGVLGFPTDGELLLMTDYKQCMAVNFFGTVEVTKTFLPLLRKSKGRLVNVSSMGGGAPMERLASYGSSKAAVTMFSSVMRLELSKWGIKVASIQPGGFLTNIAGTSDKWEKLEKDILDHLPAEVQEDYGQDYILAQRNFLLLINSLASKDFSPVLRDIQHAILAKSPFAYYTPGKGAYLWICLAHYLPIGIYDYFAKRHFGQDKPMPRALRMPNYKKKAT
Method in brief: (§1)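 Human 17β-HSD2 from lysates of calcium-phosphate-transfected HEK-293 cells (harvested 48 h). Incubated 10 min at 37 °C in TS2 buffer (pH 7.4) with inhibitor or 0.2% DMSO/chloroform. Substrate 190 nM unlabeled plus 10 nM radiolabeled estradiol with 500 μM NAD+. Stopped with excess estradiol/estrone. Radiolabeled steroids separated by TLC and counted; at least three independent measurements. Rest activity at 20 μM as % of control.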

[2] = target: T2, 17-beta-hydroxysteroid dehydrogenase type 3 (Homo sapiens) (UniProt P37058); experiment: Inhibition of 17beta-HSD3 (unknown origin) expressed in intact HEK293 cells assessed as residual enzyme activity at 20 uM; format: cell-based
T2 sequence (whole entry): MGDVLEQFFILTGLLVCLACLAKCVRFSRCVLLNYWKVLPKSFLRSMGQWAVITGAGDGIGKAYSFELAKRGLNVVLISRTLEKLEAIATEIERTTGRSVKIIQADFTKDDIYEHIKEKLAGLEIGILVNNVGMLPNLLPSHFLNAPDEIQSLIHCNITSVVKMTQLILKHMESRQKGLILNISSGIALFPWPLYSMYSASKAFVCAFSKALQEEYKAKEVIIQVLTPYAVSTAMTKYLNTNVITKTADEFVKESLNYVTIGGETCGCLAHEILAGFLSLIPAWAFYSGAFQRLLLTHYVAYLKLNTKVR
Method in brief: (§2)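 HEK-293 cells transiently transfected with 17β-HSD3 by calcium phosphate were seeded at 15 000 cells/well and tested 24 h later in charcoal-treated DMEM. Inhibitor was preincubated 20 min at 37 °C. Substrate was 190 nM unlabeled plus 10 nM radiolabeled androstenedione for 30 min. Reactions stopped with excess androstenedione/testosterone. TLC separation and scintillation counting.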

[3] = target: T3, 11-beta-hydroxysteroid dehydrogenase type 2 (Homo sapiens) (UniProt P80365); experiment: Inhibition of 11beta-HSD2 (unknown origin) expressed in HEK293 cells lysate assessed as residual enzyme activity at 20 uM; format: cell-free
T3 sequence (whole entry): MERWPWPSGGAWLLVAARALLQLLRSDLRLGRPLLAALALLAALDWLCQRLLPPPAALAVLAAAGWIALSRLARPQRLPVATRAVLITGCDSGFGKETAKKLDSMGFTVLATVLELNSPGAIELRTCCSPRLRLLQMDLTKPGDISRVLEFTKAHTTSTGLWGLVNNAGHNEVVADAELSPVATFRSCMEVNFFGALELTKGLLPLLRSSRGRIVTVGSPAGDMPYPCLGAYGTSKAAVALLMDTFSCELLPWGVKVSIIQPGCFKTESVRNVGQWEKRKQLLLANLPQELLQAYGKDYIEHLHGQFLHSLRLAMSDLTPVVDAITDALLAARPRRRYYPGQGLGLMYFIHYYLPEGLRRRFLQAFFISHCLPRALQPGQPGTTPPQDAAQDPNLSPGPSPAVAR
Method in brief: (§3)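 Lysates of stably transfected cells expressing 11β-HSD1 or 11β-HSD2, 10 min at 37 °C in TS2 buffer (pH 7.4) with inhibitor or 0.2% DMSO solvent. Reactions stopped after 10 min with excess unlabeled cortisone/cortisol. Steroids separated by TLC and quantified by scintillation counting. At least three independent measurements. Lines 2 and 3 report rest activity at 20 μM as % of control.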

[4] = target: T4, 17-beta-hydroxysteroid dehydrogenase type 1 (Homo sapiens) (UniProt P14061); experiment: Inhibition of 17beta-HSD1 (unknown origin) expressed in HEK293 cells lysate assessed as residual enzyme activity at 20 uM; format: cell-free
T4 sequence (whole entry): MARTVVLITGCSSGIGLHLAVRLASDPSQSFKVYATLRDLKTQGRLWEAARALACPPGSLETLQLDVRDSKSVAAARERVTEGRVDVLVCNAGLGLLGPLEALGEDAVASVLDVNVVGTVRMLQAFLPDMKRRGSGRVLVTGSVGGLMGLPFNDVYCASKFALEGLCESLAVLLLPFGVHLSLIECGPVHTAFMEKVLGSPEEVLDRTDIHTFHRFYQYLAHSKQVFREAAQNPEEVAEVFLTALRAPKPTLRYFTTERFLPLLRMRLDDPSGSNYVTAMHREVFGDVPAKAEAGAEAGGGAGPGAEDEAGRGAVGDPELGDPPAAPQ
Method in brief: (§4)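 Lysate of HEK-293 cells transfected by calcium phosphate with human 17β-HSD1, harvested after 48 h. Incubated 10 min at 37 °C in TS2 buffer (pH 7.4) with inhibitor or 0.2% DMSO/chloroform. Substrate 190 nM unlabeled plus 10 nM radiolabeled estrone with 500 μM NADPH. Stopped with excess estradiol/estrone. TLC separation and scintillation counting; at least three independent measurements.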

[5] = target: T5, 11-beta-hydroxysteroid dehydrogenase 1 (Homo sapiens, UniProt P28845); experiment: Inhibition of 11beta-HSD1 (unknown origin) expressed in HEK293 cells lysate assessed as residual enzyme activity at 20 uM; format: cell-free; method in brief: as §3
Target sequence in this assay (P28845 whole entry, looked up): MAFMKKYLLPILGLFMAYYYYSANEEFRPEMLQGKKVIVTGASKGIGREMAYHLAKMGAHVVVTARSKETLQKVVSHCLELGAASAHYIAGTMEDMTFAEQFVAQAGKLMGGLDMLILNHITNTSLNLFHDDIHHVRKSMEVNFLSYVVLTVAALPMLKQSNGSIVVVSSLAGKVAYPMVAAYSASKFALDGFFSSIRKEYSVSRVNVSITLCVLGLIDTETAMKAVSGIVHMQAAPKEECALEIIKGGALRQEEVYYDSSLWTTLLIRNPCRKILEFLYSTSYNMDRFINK

[6] = target: T6, 17-beta-hydroxysteroid dehydrogenase type 2 (Homo sapiens, UniProt P37059); experiment: Inhibition of 17beta-HSD2 (unknown origin) expressed in intact HEK293 cells; format: cell-based
T6 sequence (P37059 whole entry): T1 sequence (whole entry)
Method in brief: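 Transfected HEK-293 cells were seeded at 15 000 cells/well 24 h after transfection and assayed 24 h later in charcoal-treated DMEM. Inhibitor was preincubated 20 min at 37 °C, followed by 190 nM unlabeled plus 10 nM radiolabeled estradiol for 20 min. Reactions stopped with excess estradiol/estrone. Steroids separated by TLC and measured by scintillation counting.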

[7] = target: T6, 17-beta-hydroxysteroid dehydrogenase type 2; experiment: Inhibition of 17beta-HSD2 (unknown origin) expressed in HEK293 cells lysate; format: cell-free; method in brief: as §1
[8] = target: T7, 17-beta-hydroxysteroid dehydrogenase type 3 (Homo sapiens, UniProt P37058); experiment: Inhibition of 17beta-HSD3 (unknown origin) expressed in intact HEK293 cells; format: cell-based; method in brief: as §2
T7 sequence (P37058 whole entry): T2 sequence (whole entry)

[9] = target: T5, 11-beta-hydroxysteroid dehydrogenase 1; experiment: Inhibition of 11beta-HSD1 (unknown origin) expressed in HEK293 cells lysate; format: cell-free; method in brief: as §3
Target sequence in this assay (P28845 whole entry): as the sequence (P28845 whole entry, looked up) above

[10] = target: T8, 17-beta-hydroxysteroid dehydrogenase type 1 (Homo sapiens, UniProt P14061); experiment: Inhibition of 17beta-HSD1 (unknown origin) expressed in HEK293 cells lysate; format: cell-free; method in brief: as §4
T8 sequence (P14061 whole entry): T4 sequence (whole entry)

Row | Activity [1] [%] | Activity [3] [%] | Activity [4] [%] | IC50 [7] [µM] | SMILES | further results
1 | > 70 |  |  |  | CC(=O)Nc1ccccc1NS(=O)(=O)c1c(C)c(C)cc(C)c1C | 
2 | 8 | > 70 | > 70 | 1.5 | O=C(CSc1nccc(O)n1)Nc1cccc2nsnc12 | Activity [2]: > 70%; Activity [5]: > 70%; IC50 [6]: 1.1 µM
3 | 67 |  |  |  | CCC(=O)c1ccc(OS(=O)(=O)c2ccc(NC(C)=O)cc2)cc1 | 
4 | 47 |  |  |  | COc1ccc(S(=O)(=O)Nc2ccc(C)c(O)c2)cc1 | 
5 | 25 | > 70 | > 70 | 7.1 | Cc1ccc(NS(=O)(=O)c2cccc(C(F)(F)F)c2)cc1O | Activity [2]: > 70%; Activity [5]: > 70%
6 | 64 |  |  |  | Cc1cc(Br)c(OCC(=O)N/N=C/c2c(C)cc(O)cc2O)c(Br)c1 | 
7 | > 70 |  |  |  | O=S(=O)(Nc1cccc(Cl)c1)c1ccc(F)cc1 | 
8 | > 70 |  |  |  | CC(=O)Nc1ccccc1OS(=O)(=O)c1ccc(C)c(C)c1 | 
9 | 55 |  |  |  | O=S(=O)(Nc1ccc(O)cc1)c1ccc(Cl)cc1 | 
10 | 38 |  |  |  | COc1ccc(/C=N/NC(=O)COc2c(Br)cc(C)cc2Br)c(OC)c1 | 
11 | > 70 |  |  |  | COc1cc(C)c(S(=O)(=O)Nc2ccc(C(=O)O)cc2)cc1C | 
12 |  | > 70 | > 70 | 3.3 | Cc1cc(C)c(S(=O)(=O)Nc2cccc(O)c2)cc1C | Activity [2]: 43%; Activity [5]: > 70%
13 | > 70 |  |  |  | CC(=O)Nc1ccc(S(=O)(=O)Oc2ccc3c(c2)NCCC3)cc1 | 
14 | > 70 |  |  |  | COc1ccc(NS(=O)(=O)c2ccc(Cl)cc2)cc1 | 
15 | 44 |  |  |  | Cc1cc(S(=O)(=O)Nc2cc(Cl)ccc2O)ccc1F | 
16 | > 70 |  |  |  | COc1ccc(NS(=O)(=O)c2cc(C)ccc2C)cc1 | 
17 | > 70 |  |  |  | COc1cc(C)c(S(=O)(=O)Nc2ccc(Cl)cc2)cc1C | 
18 | 9 | 61 | 52 | 4.1 | Cc1cc(C)c(OCC(=O)N/N=C/c2ccc(O)cc2O)c(Br)c1 | IC50 [8]: 1.6 µM; Activity [5]: 69%; IC50 [6]: 23 µM
19 |  | > 70 |  | 1 | Cc1cc(S(=O)(=O)Nc2cccc(O)c2)c(C)cc1Cl | Activity [2]: 53%; IC50 [10]: 18 µM; Activity [5]: > 70%
20 | > 70 |  |  |  | O=S(=O)(Nc1ccccc1F)c1ccc(Br)cc1 | 
21 | 39 |  |  |  | Cc1ccc(C)c(S(=O)(=O)Nc2ccc(O)cc2)c1 | 
22 | > 70 |  |  |  | Cc1ccc(Cl)cc1NS(=O)(=O)c1ccc(F)cc1 | 
23 | 51 |  |  |  | COc1ccccc1OS(=O)(=O)c1ccc(C(C)(C)C)cc1 | 

Further lines, the molecule ahead of its results:

Row | SMILES | Activity [1] [%] | Activity [3] [%] | Activity [4] [%] | IC50 [7] [µM] | further results
24 | COc1cc(C)c(S(=O)(=O)Nc2cccc(O)c2)cc1C | 15 | > 70 | > 70 | 6.9 | Activity [2]: > 70%; Activity [5]: > 70%
25 | CCc1ccc(CC)c(S(=O)(=O)Nc2cc(OC)ccc2OC)c1 | > 70 |  |  |  | 
26 | O=S(=O)(Nc1ccc(O)c(Cl)c1)c1ccc(F)cc1 | 9 | > 70 | > 70 | 3 | IC50 [8]: 3.9 µM; Activity [5]: > 70%; IC50 [6]: 10 µM
27 | Cc1ccc(NS(=O)(=O)c2cccc(Br)c2)cc1O |  | > 70 | 58 | 6.3 | Activity [2]: > 70%; Activity [5]: > 70%
28 | O=S(=O)(Nc1ccccc1CO)c1ccc(Cl)cc1 | > 70 |  |  |  | 
29 | CC(C)(C)c1ccc(S(=O)(=O)Oc2ccccc2O)cc1 | 6 | > 70 | > 70 | 0.24 | IC50 [8]: 8.5 µM; IC50 [6]: 0.52 µM; IC50 [9]: 2.1 µM
30 | O=S(=O)(Nc1cccc(O)c1)c1ccc(Br)cc1 |  | > 70 | > 70 | 4.9 | Activity [2]: > 70%; Activity [5]: > 70%
31 | Cc1ccc(NS(=O)(=O)c2ccc(Cl)cc2)cc1O | 45 |  |  |  | 
32 | C/C(=N\NC(=O)COc1ccc(C)cc1Br)c1ccc(O)cc1O | > 70 |  |  |  | 
33 | O=S(=O)(Nc1ccc(F)c(Cl)c1)c1ccc(F)cc1 | 45 |  |  |  | 
34 | O=C(CSc1ncccn1)Nc1cccc2nsnc12 | > 70 |  |  |  | 
35 | COc1ccccc1OS(=O)(=O)c1ccc(NC(C)=O)cc1 | > 70 |  |  |  | 
36 | Clc1ccc(Cl)c(-c2ccc(CNc3nn[nH]n3)o2)c1 | 29 | > 70 | > 70 | 33 | Activity [2]: > 70%; Activity [5]: > 70%
37 | Cc1cc(C)c(S(=O)(=O)Nc2ccc(O)cc2)c(C)c1 | 33 |  |  |  | 
38 | COc1ccc(S(=O)(=O)Nc2cccc(O)c2)c2c1CCCC2 |  | > 70 | 53 | 15 | Activity [2]: > 70%; IC50 [9]: 13 µM
39 | CC(O)c1ccccc1NS(=O)(=O)c1ccc(F)cc1 (stereo not drawn) | > 70 |  |  |  | 
40 | COc1ccc(S(=O)(=O)Nc2ccc(O)c3c2CCCC3)cc1 |  | > 70 | > 70 | 9.6 | Activity [2]: > 70%; IC50 [9]: 8.1 µM
